Rows were chosen to be rich in hits. Some 3.1% of all compounds tested hit in one or more screens of this group.
aDG glyco up – increases alpha dystroglycan glycosylation | Pro5-aDG cells, alpha-DG glycosylation AlphaScreen (IIH6); 0% Pro5, 100% B10-LARGE cell signal | activation, % at 10 µM | 360,000 compounds, 0.22% hits;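 active = activation of at least 8% versus controls, or a plate z-score of at least 8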;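 note: Pro5 are CHO cells carrying HIG-tagged alpha-DG that lacks glycosylation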
ADAM17 inh – inhibits human ADAM17; P78536; recombinant ADAM17, EDANS/DABCYL FRET peptide cleavage; inhibition, % at 6.95 µM; 370,000 compounds, 0.83% hits; AID 720648;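 active = inhibition above the mean of compounds lying between control limits plus 3 SD, set per campaign, cut at about 8.5% in these data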;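 note: 0% = DMSO-only wells as the low control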
Target sequence (P78536 215-824 limits assumed): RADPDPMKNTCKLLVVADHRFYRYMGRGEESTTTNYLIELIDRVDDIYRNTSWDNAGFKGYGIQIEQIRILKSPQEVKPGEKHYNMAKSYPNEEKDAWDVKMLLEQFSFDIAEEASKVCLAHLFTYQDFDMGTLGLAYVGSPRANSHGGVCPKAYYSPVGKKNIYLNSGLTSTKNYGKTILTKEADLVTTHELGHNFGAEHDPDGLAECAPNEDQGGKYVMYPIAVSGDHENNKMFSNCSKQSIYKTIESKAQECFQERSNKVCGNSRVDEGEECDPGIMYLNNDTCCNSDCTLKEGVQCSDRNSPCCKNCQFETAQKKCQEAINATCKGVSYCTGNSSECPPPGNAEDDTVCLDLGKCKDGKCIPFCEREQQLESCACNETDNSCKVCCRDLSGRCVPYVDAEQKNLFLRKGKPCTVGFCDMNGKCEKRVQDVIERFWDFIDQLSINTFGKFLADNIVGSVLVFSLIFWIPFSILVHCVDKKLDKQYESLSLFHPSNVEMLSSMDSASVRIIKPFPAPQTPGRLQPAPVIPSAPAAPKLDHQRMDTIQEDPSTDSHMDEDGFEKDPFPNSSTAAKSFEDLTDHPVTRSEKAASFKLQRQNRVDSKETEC
MPTP block – inhibitors of mitochondrial permeability transition pore. isolated mouse mitochondria, Ca2+ swelling absorbance, 30 min. 360,000 compounds, 1.4% hits. inhibition, % at 10 µM. AID 602449;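 active = inhibition of 50% or more, scaled per plate between neutral and stimulator controls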;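 note: 0% = DMSO wells given calcium and 100% = 1 mM EGTA wells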
Hep lipid drop – hepatic lipid droplet formation modulation; AML12 mouse hepatocytes, oleate lipid droplets, BODIPY imaging; inhibition, % at 6.5 µM; 240,000 compounds, 0.4% hits;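 active = lipid droplet intensity inhibited by at least 50%, with more than 500 cells counted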
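Material – AML12 mouse liver cells · Also added – oleate loading, 100 µM · Compound dosing – 6.5 µM single-point dosing · Times – overnight treatment with compound plus oleate · Measured by – fluorescence imaging, 20x objective, two fields per well · Read-out – percent inhibition of filter-corrected integrated lipid droplet intensity per well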
V-ATPase pH – yeast V-ATPase proton transport regulation by pHLuorin; S. cerevisiae, pHLuorin cytosolic pH fluorescence; response, % at 10 µM; 350,000 compounds, 0.37% hits; AID 504577; in the data active = response mostly above about 7.3%, no sharp cut-off; inactive = mostly below about 5.4%; note: actives read high
ADAM10 inh – ADAM10 inhibition, QFRET primary screen. 370,000 compounds, 0.62% hits. inhibition, % at 7 µM. recombinant ADAM10, EDANS/DABCYL FRET peptide cleavage, 3 h. AID 720582;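 active = inhibition above a per-campaign cutoff equal to the mean of compounds falling between control-based bounds plus 3 SD, cut at about 20% in these data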;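 note: 0% = DMSO wells while the 100% control is not disclosed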
VATPase regulator – regulators of yeast V-ATPase proton transport; shares compounds with V-ATPase pH; S. cerevisiae pHLuorin cytosolic pH; response, % at 10 µM; 980 compounds, 2% hits; AID 602197; in the data active = response above about 24%;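 note: plate controls were vehicle wells for no effect and positive control wells for full effect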
* hit, by the source's call.

For CCOc1ccc(CCNC(=O)COC(=O)c2ccc(S(C)(=O)=O)cc2)cc1OCC the results were aDG glyco up 0, ADAM17 inh -3, MPTP block 0, V-ATPase pH 15*, ADAM10 inh 2 and VATPase regulator 0.
`Cc1ccc(-n2c(SCC(=O)c3ccc(F)cc3)nnc2-c2cnccn2)cc1` gave ADAM17 inh 1 and ADAM10 inh 1.
For O=C1CN(C(=O)CSc2nc3ccccc3c(=O)n2CC2CCCO2)c2ccccc2N1 (stereo unspecified) the results were aDG glyco up 0, ADAM17 inh -3, MPTP block 0, Hep lipid drop -6, V-ATPase pH 11*, ADAM10 inh -10 and VATPase regulator -1.
For O=C(C[C@H]1C/C=C\CC[C@@H](Cc2ccc(F)cc2)C(=O)OC[C@H]2CCCN2C1=O)N[C@H](CO)Cc1ccccc1 the results were aDG glyco up 0, ADAM17 inh 0, MPTP block 1, V-ATPase pH 0 and ADAM10 inh 4.
c1ccn(-c2ccc(-c3noc(CCc4ccncc4)n3)cc2)c1 was read as ADAM17 inh -2 and ADAM10 inh 13.
CCOC(=O)CSCC(=O)Nc1c(C(=O)C2CC2)oc2ccccc12 was read as aDG glyco up 0, ADAM17 inh -8, MPTP block 0, Hep lipid drop 13, V-ATPase pH 7.5*, ADAM10 inh -11 and VATPase regulator 1.
Screening COc1ccc(CC(=O)OC(C)C(=O)c2ccc(C)cc2)cc1 (stereo unspecified) returned aDG glyco up 0, ADAM17 inh 0, MPTP block 1, Hep lipid drop 0, V-ATPase pH 8.3*, ADAM10 inh -3 and VATPase regulator -3.
Cc1nnc(SC(C)C(=O)N(C)C2CCCCC2)n1N (stereo unspecified) was read as aDG glyco up 0, ADAM17 inh 1, MPTP block -1, V-ATPase pH 7.1*, ADAM10 inh -20 and VATPase regulator 0.
Screening Cc1c(C)c2cc(Cl)c(OCC(=O)NCCCN3CCCC3=O)cc2oc1=O returned aDG glyco up 0, ADAM17 inh -67, MPTP block -1, V-ATPase pH 11*, ADAM10 inh -233 and VATPase regulator 2.
Screening COc1ccc(NS(=O)(=O)CC(C)C)c(OC)c1 returned aDG glyco up 0, ADAM17 inh 1, MPTP block 1, Hep lipid drop 21, V-ATPase pH 11*, ADAM10 inh 0 and VATPase regulator 0.
Screening CCOC(=O)NCc1ccc2[nH]c(C)cc2c1 returned aDG glyco up 2, ADAM17 inh -7, MPTP block 0, Hep lipid drop -15, V-ATPase pH 11*, ADAM10 inh -26 and VATPase regulator 2.
Screening Cc1cccc(Nc2nc(-c3ccncc3)cs2)c1 returned aDG glyco up 3, ADAM17 inh -1, MPTP block 0, Hep lipid drop inconclusive, V-ATPase pH -1 and ADAM10 inh -5.
CC(C)C[C@H](NC1(C(=O)NC2CCCCC2)CCC1)C(=O)NCC(c1ccccc1)c1ccccc1 was read as ADAM17 inh 1 and ADAM10 inh 6.
COC(=O)[C@]12C[C@H](CC(=O)N3CCCCC3)C(=O)N(CCc3ccc(OC)c(OC)c3)C1=C[C@H](C(C)C)O[C@@H]2C1CC1 was read as ADAM17 inh -1 and ADAM10 inh -4.
Screening Cc1cc(=O)n(-c2ccc(Cl)cc2)c(=O)[nH]1 returned aDG glyco up 0, ADAM17 inh -5, MPTP block 8, Hep lipid drop 4, V-ATPase pH 4, ADAM10 inh -3 and VATPase regulator -1.
For CCn1c(SCC(=O)Nc2nc3ccccc3s2)nnc1-c1ccc(Br)cc1 the results were aDG glyco up 0, ADAM17 inh -6, MPTP block 3, Hep lipid drop 2, V-ATPase pH 15*, ADAM10 inh -1 and VATPase regulator 1.
For COc1cc(/C=C(\C#N)c2nc3ccc(C)cc3[nH]2)c([N+](=O)[O-])cc1OC the results were aDG glyco up 0, ADAM17 inh -12, MPTP block 0, V-ATPase pH 5 and ADAM10 inh -18.
Screening O=C(CNS(=O)(=O)c1cccc2ccccc12)N1CCN(c2ncccn2)CC1 returned ADAM17 inh -6 and ADAM10 inh 0.
Screening O=C1CN(C(=O)COc2ccc(Br)cc2Br)c2ccccc2N1 returned aDG glyco up 0, ADAM17 inh 1, MPTP block -1, Hep lipid drop 2, V-ATPase pH 8.8*, ADAM10 inh 3 and VATPase regulator 3.
`O=c1c2ccccc2nc(SCc2ccccc2)n1CC1CCCO1` (stereo unspecified) gave aDG glyco up 0, ADAM17 inh 0, MPTP block 1, Hep lipid drop 1, V-ATPase pH 0 and ADAM10 inh 8.
Screening CC(C)CN(CC(C)C)C(=O)c1cn(C(C)c2ccccc2)nn1 (stereo unspecified) returned ADAM17 inh -2 and ADAM10 inh -6.
`N#Cc1c(-c2ccccc2)c(C#N)c2nc3ccccc3n2c1N` gave aDG glyco up 0, ADAM17 inh -5, MPTP block 20, Hep lipid drop -16, V-ATPase pH 9.1*, ADAM10 inh -12 and VATPase regulator -29.
For O=C(COC(=O)c1ccc(O)cc1)Nc1cccc(S(=O)(=O)NC2=NCCC2)c1 the results were aDG glyco up 0, ADAM17 inh -2, MPTP block 0, V-ATPase pH 0 and ADAM10 inh -15.
CC1CN(CC(O)COc2ccc(C(C)C)cc2)CC(C)O1 (stereo unspecified) was read as aDG glyco up 1, ADAM17 inh -3, MPTP block 1, Hep lipid drop 17, V-ATPase pH 8.8*, ADAM10 inh 4 and VATPase regulator 0.
CC(C(=O)Nc1ccc2c(c1)OCO2)c1ccc([N+](=O)[O-])cc1 (stereo unspecified) was read as aDG glyco up 0, ADAM17 inh 3, MPTP block 1, Hep lipid drop -7, V-ATPase pH 15*, ADAM10 inh 5 and VATPase regulator 1.
Screening COc1cccc(NC(=O)c2ccc(S(=O)(=O)N3CCCC3)cc2)c1 returned aDG glyco up 0, ADAM17 inh -1, MPTP block -1, Hep lipid drop -4, V-ATPase pH -1 and ADAM10 inh 1.
For Cc1ccc(CNC2=NCCCCC2)n1C the results were aDG glyco up 0, ADAM17 inh -6, MPTP block 1, Hep lipid drop 0, V-ATPase pH 11*, ADAM10 inh -20 and VATPase regulator 0.
Screening Cc1cccc(NC(=O)c2ccc(N3CCOCC3)c([N+](=O)[O-])c2)n1 returned aDG glyco up 0, ADAM17 inh 0, MPTP block 1, Hep lipid drop 13, V-ATPase pH 0 and ADAM10 inh 7.
For COc1cc(C(=S)N2CCCC2)ccc1OS(=O)(=O)c1ccc(NC(C)=O)cc1 the results were aDG glyco up 0, ADAM17 inh 0, MPTP block 0, Hep lipid drop 4, V-ATPase pH 1 and ADAM10 inh 1.

Compound activity: PubChem BioAssay, several laboratories
